Assay results: ChEMBL document CHEMBL1938392, “N-Amino acid linoleoyl conjugates: anti-inflammatory activities” (Bioorg Med Chem Lett, 2012)
Calls of active or inactive are those of the source. The calls are words filed in the database; no cut-off is given here.

Assays:
[1] = test system: RAW264.7; assay: Cytotoxicity in mouse RAW264.7 cells assessed as decrease in cell viability at 0.3 to 10 uM after 20 hrs; format: cell-based; conditions: raw264.7, 20 h
[2] = test system: RAW264.7; assay: Antiinflammatory activity in TNFalpha-stimulated mouse RAW264.7 cells assessed as PGJ level at 3 uM after 20 hrs by ELISA; format: functional
Summary of the method: (§1)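 Mouse RAW264.7 macrophages were grown in DMEM with 10% FBS and passaged by scraping without trypsin. Cells were seeded at 50,000 per well in DMEM+FCS with TNFα (10 nM) and incubated 20 hrs at 37°C, 5% CO2. Medium was then changed to serum-free DMEM, cells were treated for 2 hrs, and PGJ in the medium was measured by ELISA. DMSO was the vehicle control.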

[3] = test system: RAW264.7; assay: Antiinflammatory activity in TNFalpha-stimulated mouse RAW264.7 cells assessed as reduction in cell count at 10 uM after 20 hrs relative to control; format: functional; parameters: scale not given: the % may be the effect or the level left
Summary of the method: (§2)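 RAW264.7 cells were kept in DMEM/10% FBS and subcultured by scraping. They were plated at 50,000 per well with TNFα (10 nM) for 20 hrs at 37°C, 5% CO2, then switched to serum-free DMEM for 2 hrs of treatment. Cell numbers were compared with the vehicle control.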

[4] = test system: RAW264.7; assay: Antiinflammatory activity in TNFalpha-stimulated mouse RAW264.7 cells assessed as PGJ level at 1 uM after 20 hrs by ELISA; format: functional; summary of the method: as §1
[5] = test system: RAW264.7; assay: Antiinflammatory activity in TNFalpha-stimulated mouse RAW264.7 cells assessed as cell count at 0.3 uM after 20 hrs relative to control; format: functional; summary of the method: as §2
[6] = test system: RAW264.7; assay: Antiinflammatory activity in TNFalpha-stimulated mouse RAW264.7 cells assessed as reduction in cell count at 3 uM after 20 hrs relative to control; format: functional; parameters: scale not given: the % may be the effect or the level left; summary of the method: as §2
[7] = test system: RAW264.7; assay: Antiinflammatory activity in TNFalpha-stimulated mouse RAW264.7 cells assessed as PGJ level at 10 uM after 20 hrs by ELISA; format: functional; summary of the method: as §1
[8] = test system: RAW264.7; assay: Antiinflammatory activity in TNFalpha-stimulated mouse RAW264.7 cells assessed as PGJ level at 0.3 uM after 20 hrs by ELISA; format: functional; summary of the method: as §1
[9] = test system: RAW264.7; assay: Antiinflammatory activity in TNFalpha-stimulated mouse RAW264.7 cells assessed as reduction in cell count at 1 uM after 20 hrs relative to control; format: functional; parameters: scale not given: the % may be the effect or the level left; summary of the method: as §2
[10] = test system: RAW264.7; assay: Antiinflammatory activity in TNFalpha-stimulated mouse RAW264.7 cells assessed as PGJ level at 2.5 uM after 20 hrs by ELISA; format: functional; summary of the method: as §1
[11] = test system: Mus musculus; assay: Antiinflammatory activity in mouse peritonitis model assessed as accumulation of PGJ per 10^3 peritoneal cells at 0.3 to 20 mg/kg, po after 3 hrs by ELISA; format: functional, organism-based
Summary of the method: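 Mice were dosed by mouth in safflower oil (0.3–20 mg/kg); the safflower oil vehicle served as control. After 30 min they received 1 ml of 8% thioglycollate medium i.p. Peritoneal cells were harvested, cultured for 18 hrs, and PGJ in the medium was measured by ELISA. N=4.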

[12] = test system: RAW264.7; assay: Antiinflammatory activity in TNFalpha-stimulated mouse RAW264.7 cells assessed as PGJ level at 5 uM after 20 hrs by ELISA; format: functional; summary of the method: as §1
[13] = test system: Mus musculus; assay: Antiinflammatory activity in po dosed mouse peritonitis model assessed as inhibition of thiglycollate-induced migration of leukocytes into the peritoneal cavity administered 30 mins prior to thiglycollate-challenge; format: functional
Summary of the method: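 Oral doses of 0.3–20 mg/kg in safflower oil were given to mice; controls received safflower oil. Thirty minutes later, 1 ml of sterile-filtered 8% thioglycollate medium was injected i.p. After 3 hrs, peritoneal cells were harvested, erythrocytes were lysed for 2 min, cells were resuspended in PBS/BSA, and differential leukocyte counts were made. N=8.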

[14] = test system: RAW264.7; assay: Antiinflammatory activity in TNFalpha-stimulated mouse RAW264.7 cells assessed as PGJ level at 0.5 uM after 20 hrs by ELISA; format: functional; summary of the method: as §1
[15] = test system: RAW264.7; assay: Antiinflammatory activity in TNFalpha-stimulated mouse RAW264.7 cells assessed as reduction in cell count at 0.3 uM after 20 hrs relative to control; format: functional; parameters: scale not given: the % may be the effect or the level left; summary of the method: as §2

CCCCC/C=C\C/C=C\CCCCCCCC(=O)N[C@H](C)C(=O)O
Activity [1]: Non-toxic
Activity [2]: 233 pg/mL
Activity [3]: 30.5%
Activity [4]: 18 pg/mL
Activity [5]: 136%
Activity [6]: 33.9%
Activity [7]: 1580 pg/mL
Activity [8]: <16 pg/mL
Activity [9]: 65.9%

CCCCC/C=C\C/C=C\CCCCCCCC(=O)NCC(=O)O [LINOLEOYL GLYCINE]
Activity [10]: 1843 pg/mL
Activity [4]: 177 pg/mL
Activity [7]: 7315 pg/mL
Activity [11]: Active
Activity [12]: 3907 pg/mL
ED50 [13]: < 0.3 mg/kg
Activity [14]: <16 pg/mL

CCCCC/C=C\C/C=C\CCCCCCCC(=O)N[C@@H](C)C(=O)O
Activity [1]: Non-toxic
Activity [2]: <16 pg/mL
Activity [3]: 55.5%
Activity [4]: <16 pg/mL
Activity [6]: 68.5%
Activity [7]: 30.3 pg/mL
Activity [8]: <16 pg/mL
Activity [15]: 55.6%
Activity [9]: 74.3%

CCCCC/C=C\C/C=C\C/C=C\C/C=C\CCCC(=O)NCC(=O)O [ARACHIDONOYL GLYCINE]
Activity [4]: <16 pg/mL
Activity [7]: 6847 pg/mL
